Molecules are shown by their SMILES.

In assay [1] the target is T1, Mitogen-activated protein kinase 13 (Homo sapiens) (UniProt O15264).
T1 sequence (whole entry): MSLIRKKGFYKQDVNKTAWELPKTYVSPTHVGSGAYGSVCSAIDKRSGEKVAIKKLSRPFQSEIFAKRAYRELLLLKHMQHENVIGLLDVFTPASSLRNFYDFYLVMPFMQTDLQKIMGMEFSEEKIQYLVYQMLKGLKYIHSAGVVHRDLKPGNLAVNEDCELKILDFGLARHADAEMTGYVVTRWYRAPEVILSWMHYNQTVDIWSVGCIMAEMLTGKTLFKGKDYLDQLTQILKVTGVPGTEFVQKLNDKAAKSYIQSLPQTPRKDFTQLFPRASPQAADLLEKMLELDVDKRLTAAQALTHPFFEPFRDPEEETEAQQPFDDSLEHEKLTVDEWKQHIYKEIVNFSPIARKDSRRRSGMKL
The experiment in a line: Inhibition of human SAPK4 assessed as residual activity at 10 uM by KinaseProfiler assay. In a few lines: (§1)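 Radioactive phosphorylation assays were run by an outsourced profiling service. Each of 31 human kinases was tested with inhibitor at 10 µM. Residual activity is expressed as a percentage of the mean activity in positive-control wells, which contained all reaction components except inhibitor plus DMSO as solvent control.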

Assay [2] has as its target MAP kinase-activated protein kinase 3 (Homo sapiens) (UniProt Q16644). The experiment in a line: Inhibition of human MAPKAP-K3 assessed as residual activity at 10 uM by KinaseProfiler assay. In a few lines:
as §1

For assay [3], the target named is T2, 3-phosphoinositide-dependent protein kinase 1 (Homo sapiens) (UniProt O15530).
T2 sequence (whole entry): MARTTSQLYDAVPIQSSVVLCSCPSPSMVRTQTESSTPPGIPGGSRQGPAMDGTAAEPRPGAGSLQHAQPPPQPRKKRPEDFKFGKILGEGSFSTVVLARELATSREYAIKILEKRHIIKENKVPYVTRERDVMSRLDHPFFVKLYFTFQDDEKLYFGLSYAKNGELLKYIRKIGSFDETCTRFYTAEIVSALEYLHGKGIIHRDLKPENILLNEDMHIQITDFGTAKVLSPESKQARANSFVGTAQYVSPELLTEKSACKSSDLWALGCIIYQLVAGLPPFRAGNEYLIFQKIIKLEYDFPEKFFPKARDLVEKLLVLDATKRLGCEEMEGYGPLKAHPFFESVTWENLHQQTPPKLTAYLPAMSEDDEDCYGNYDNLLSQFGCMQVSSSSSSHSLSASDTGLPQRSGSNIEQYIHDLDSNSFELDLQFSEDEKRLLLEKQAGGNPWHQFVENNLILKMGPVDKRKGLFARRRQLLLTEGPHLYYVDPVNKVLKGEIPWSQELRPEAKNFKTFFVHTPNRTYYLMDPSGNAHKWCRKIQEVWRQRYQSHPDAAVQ
The experiment in a line: Inhibition of human PDK1 assessed as residual activity at 10 uM by KinaseProfiler assay. In a few lines: as §1

Assay [4] is filed under the species Homo sapiens. The experiment in a line: Inhibition of human PKA assessed as residual activity at 10 uM by KinaseProfiler assay. In a few lines:
as §1

Assay [5] addresses T3, Mitogen-activated protein kinase 12 (Homo sapiens) (UniProt P53778).
T3 sequence (whole entry): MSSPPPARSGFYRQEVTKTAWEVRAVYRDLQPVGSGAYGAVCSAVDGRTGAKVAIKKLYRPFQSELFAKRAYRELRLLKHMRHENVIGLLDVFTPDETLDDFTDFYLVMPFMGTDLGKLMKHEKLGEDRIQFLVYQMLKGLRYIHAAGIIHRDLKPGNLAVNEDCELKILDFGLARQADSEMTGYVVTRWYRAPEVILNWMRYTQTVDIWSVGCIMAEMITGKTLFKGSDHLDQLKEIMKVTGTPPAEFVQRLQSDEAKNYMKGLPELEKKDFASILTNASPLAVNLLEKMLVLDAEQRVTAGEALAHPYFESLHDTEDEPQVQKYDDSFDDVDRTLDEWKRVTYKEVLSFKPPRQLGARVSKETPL
The experiment in a line: Inhibition of human SAPK3 assessed as residual activity at 10 uM by KinaseProfiler assay. In a few lines: as §1

Assay [6] has as its target Tyrosine-protein kinase SYK (Homo sapiens) (UniProt P43405). The experiment in a line: Inhibition of human Syk assessed as residual activity at 10 uM by KinaseProfiler assay. In a few lines:
as §1

Assay [7] deals with Rho-associated protein kinase 2 (Homo sapiens) (UniProt O75116). The experiment in a line: Inhibition of human ROCK2 assessed as residual activity at 10 uM by KinaseProfiler assay. In a few lines: as §1
Assay [8] concerns the target Mitogen-activated protein kinase 14 (Homo sapiens) (UniProt Q16539). The experiment in a line: Inhibition of human SAPK2a assessed as residual activity at 10 uM by KinaseProfiler assay. In a few lines: as §1
Assay [9] is filed under the species Homo sapiens. The experiment in a line: Inhibition of human CK1 assessed as residual activity at 10 uM by KinaseProfiler assay. In a few lines: as §1
For assay [10], the target named is Mitogen-activated protein kinase 8 (Homo sapiens) (UniProt P45983). The experiment in a line: Inhibition of human JNK1alpha1 assessed as residual activity at 10 uM by KinaseProfiler assay. In a few lines: as §1
Assay [11] concerns the target Mitogen-activated protein kinase 9 (Homo sapiens) (UniProt P45984). The experiment in a line: Inhibition of human JNK2alpha2 assessed as residual activity at 10 uM by KinaseProfiler assay. In a few lines: as §1
Assay [12] deals with MAP kinase-activated protein kinase 2 (Homo sapiens) (UniProt P49137). The experiment in a line: Inhibition of human MAPKAP-K2 assessed as residual activity at 10 uM by KinaseProfiler assay. In a few lines:
as §1

For assay [13], the target named is Glycogen synthase kinase-3 beta (Homo sapiens) (UniProt P49841). The experiment in a line: Inhibition of human GSK3beta assessed as residual activity at 10 uM by KinaseProfiler assay. In a few lines:
as §1

Assay [14] concerns the target Dual specificity tyrosine-phosphorylation-regulated kinase 2 (Homo sapiens) (UniProt Q92630). The experiment in a line: Inhibition of human DYRK2 assessed as residual activity at 10 uM by KinaseProfiler assay.
The target in assay [15] is Tyrosine-protein kinase CSK (Homo sapiens) (UniProt P41240). The experiment in a line: Inhibition of human CSK assessed as residual activity at 10 uM by KinaseProfiler assay. In a few lines:
as §1

Assay [16] addresses Tyrosine-protein kinase Lyn (Homo sapiens) (UniProt P07948). The experiment in a line: Inhibition of human Lyn assessed as residual activity at 10 uM by KinaseProfiler assay. In a few lines: as §1
Assay [17] has as its target 5'-AMP-activated protein kinase catalytic subunit alpha-2 (Homo sapiens) (UniProt P54646). The experiment in a line: Inhibition of human AMPKalpha2 assessed as residual activity at 10 uM by KinaseProfiler assay. In a few lines:
as §1

Sequence of Mitogen-activated protein kinase 9 (Homo sapiens) (P45984 whole entry, looked up): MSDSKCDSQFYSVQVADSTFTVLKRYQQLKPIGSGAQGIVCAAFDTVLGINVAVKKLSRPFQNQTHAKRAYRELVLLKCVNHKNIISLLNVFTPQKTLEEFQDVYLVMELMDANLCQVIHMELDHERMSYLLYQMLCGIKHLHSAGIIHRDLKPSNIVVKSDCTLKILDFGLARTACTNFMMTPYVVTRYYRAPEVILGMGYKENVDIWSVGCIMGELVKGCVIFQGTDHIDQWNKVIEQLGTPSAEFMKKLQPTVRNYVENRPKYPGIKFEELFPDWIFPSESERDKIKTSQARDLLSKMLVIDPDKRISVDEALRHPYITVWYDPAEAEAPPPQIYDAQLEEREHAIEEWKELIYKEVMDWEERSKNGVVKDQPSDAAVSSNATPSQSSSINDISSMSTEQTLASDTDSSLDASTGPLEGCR
Sequence of 5'-AMP-activated protein kinase catalytic subunit alpha-2 (Homo sapiens) (P54646 whole entry, looked up): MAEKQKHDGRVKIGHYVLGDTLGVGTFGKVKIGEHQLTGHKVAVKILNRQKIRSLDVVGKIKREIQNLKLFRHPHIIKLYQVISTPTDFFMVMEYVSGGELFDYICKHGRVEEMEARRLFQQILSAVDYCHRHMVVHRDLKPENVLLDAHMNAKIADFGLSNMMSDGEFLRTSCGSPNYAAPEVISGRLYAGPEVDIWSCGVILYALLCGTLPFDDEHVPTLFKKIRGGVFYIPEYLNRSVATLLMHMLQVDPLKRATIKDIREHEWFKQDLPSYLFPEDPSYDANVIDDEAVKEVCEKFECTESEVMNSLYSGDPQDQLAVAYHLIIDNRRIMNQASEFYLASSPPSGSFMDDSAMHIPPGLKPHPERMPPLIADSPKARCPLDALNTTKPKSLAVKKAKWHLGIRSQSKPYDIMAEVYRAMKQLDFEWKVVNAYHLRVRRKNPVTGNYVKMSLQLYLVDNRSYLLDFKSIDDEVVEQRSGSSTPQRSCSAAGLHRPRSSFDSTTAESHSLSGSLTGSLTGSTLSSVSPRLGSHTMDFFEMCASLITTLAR
Sequence of Tyrosine-protein kinase CSK (Homo sapiens) (P41240 2-450 limits assumed): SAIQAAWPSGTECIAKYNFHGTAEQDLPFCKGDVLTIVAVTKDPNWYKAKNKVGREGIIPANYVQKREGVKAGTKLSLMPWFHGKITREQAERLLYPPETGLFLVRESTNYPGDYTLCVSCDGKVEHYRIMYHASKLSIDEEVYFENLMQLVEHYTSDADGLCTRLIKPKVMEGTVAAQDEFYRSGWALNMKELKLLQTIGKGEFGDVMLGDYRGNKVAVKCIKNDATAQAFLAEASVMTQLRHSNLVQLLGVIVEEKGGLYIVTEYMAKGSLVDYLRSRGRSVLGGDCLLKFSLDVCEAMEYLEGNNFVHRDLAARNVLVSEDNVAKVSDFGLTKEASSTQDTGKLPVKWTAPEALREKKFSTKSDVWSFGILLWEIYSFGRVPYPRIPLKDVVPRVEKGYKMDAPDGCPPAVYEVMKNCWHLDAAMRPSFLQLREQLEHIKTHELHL
Sequence of Mitogen-activated protein kinase 14 (Homo sapiens) (Q16539 whole entry): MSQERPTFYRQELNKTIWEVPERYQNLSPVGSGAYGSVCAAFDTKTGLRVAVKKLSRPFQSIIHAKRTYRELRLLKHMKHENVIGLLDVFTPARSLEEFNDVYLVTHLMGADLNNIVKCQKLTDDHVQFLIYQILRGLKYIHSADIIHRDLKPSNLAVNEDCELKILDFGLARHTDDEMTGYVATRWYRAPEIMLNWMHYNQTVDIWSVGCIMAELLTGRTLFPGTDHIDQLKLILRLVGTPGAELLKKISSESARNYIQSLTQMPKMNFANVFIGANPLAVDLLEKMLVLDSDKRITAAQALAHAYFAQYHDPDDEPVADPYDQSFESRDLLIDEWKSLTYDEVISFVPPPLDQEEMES
Sequence of Rho-associated protein kinase 2 (Homo sapiens) (O75116 whole entry, looked up): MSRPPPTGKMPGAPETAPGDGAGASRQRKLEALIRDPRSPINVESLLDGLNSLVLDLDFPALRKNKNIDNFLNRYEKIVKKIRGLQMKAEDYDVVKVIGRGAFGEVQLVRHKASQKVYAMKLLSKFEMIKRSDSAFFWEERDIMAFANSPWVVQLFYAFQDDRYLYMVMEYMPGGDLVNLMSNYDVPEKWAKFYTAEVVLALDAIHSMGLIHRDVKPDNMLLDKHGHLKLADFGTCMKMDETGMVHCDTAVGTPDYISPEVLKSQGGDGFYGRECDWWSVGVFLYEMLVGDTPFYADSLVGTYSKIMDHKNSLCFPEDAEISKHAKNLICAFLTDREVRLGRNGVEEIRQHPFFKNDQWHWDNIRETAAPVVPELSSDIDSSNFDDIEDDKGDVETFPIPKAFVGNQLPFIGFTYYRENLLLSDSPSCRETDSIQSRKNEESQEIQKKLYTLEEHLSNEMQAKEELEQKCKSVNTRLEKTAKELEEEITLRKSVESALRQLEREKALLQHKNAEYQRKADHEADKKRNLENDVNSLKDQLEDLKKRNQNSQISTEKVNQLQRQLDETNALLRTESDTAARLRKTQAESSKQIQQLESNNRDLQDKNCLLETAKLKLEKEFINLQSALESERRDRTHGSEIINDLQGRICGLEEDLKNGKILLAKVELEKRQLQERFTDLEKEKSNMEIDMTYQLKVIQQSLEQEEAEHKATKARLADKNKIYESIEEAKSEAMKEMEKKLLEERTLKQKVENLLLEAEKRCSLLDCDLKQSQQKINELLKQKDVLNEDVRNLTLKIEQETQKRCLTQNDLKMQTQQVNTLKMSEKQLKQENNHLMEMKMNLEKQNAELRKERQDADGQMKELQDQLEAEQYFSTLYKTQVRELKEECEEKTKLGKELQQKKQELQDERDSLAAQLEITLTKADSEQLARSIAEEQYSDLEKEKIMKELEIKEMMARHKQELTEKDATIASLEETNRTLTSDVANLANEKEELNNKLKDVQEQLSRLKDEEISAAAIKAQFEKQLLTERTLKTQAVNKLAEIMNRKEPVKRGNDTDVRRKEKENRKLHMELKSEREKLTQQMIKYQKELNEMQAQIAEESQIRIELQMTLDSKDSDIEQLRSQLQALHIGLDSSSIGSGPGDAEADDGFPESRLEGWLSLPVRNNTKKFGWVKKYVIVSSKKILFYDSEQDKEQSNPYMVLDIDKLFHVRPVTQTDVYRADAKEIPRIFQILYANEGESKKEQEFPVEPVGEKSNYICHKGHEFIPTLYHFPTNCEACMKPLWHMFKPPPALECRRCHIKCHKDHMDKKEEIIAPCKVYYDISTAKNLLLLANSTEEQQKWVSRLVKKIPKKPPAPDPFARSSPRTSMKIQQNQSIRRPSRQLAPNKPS
Sequence of Tyrosine-protein kinase Lyn (Homo sapiens) (P07948 2-512 limits assumed): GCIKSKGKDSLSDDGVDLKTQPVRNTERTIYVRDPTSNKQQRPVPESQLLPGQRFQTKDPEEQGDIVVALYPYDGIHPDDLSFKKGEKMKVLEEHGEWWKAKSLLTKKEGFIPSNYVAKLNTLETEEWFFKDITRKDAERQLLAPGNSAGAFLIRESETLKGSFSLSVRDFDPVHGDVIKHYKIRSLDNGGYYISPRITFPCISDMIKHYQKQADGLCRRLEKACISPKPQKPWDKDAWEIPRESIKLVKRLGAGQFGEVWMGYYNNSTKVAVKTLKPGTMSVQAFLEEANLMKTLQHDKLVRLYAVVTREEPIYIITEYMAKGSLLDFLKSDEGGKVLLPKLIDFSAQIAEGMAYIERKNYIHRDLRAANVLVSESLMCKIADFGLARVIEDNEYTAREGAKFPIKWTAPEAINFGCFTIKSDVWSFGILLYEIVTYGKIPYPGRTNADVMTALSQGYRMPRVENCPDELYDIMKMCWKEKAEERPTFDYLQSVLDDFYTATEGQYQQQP
Sequence of MAP kinase-activated protein kinase 2 (Homo sapiens) (P49137 whole entry, looked up): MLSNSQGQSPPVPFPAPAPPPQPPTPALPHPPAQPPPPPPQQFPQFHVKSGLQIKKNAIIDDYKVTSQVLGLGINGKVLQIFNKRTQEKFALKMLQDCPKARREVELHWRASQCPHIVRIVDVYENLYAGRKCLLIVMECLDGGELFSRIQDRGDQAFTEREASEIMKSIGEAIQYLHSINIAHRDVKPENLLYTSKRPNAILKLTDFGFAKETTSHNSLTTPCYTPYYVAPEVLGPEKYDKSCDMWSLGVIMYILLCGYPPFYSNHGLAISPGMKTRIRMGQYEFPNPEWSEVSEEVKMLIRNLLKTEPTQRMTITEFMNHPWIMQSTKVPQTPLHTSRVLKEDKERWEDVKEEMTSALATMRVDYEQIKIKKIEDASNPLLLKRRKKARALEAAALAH
Sequence of Dual specificity tyrosine-phosphorylation-regulated kinase 2 (Homo sapiens) (Q92630 whole entry, looked up): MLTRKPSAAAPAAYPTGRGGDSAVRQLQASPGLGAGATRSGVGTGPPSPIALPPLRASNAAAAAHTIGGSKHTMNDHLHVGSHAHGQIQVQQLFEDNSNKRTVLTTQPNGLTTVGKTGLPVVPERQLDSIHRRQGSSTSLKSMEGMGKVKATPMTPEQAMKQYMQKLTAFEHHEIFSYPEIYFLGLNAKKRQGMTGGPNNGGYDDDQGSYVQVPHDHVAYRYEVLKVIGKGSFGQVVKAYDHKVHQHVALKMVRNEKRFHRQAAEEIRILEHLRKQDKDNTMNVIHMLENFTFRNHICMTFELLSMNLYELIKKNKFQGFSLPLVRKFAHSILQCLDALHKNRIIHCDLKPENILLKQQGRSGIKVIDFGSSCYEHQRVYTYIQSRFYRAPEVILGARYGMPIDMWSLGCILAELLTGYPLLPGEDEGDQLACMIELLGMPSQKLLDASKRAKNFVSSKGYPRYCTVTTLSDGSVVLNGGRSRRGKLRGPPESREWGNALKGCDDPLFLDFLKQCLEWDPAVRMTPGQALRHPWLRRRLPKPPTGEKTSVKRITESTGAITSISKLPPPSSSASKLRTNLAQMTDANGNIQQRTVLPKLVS

Turning to `CCOC(=O)C1=C(C)N=c2s/c(=C\c3ccc(O)c(O)c3)c(=O)n2C1c1ccc(Cl)cc1` (stereo unspecified), the Activity was 79% in assay [1]; 117% in assay [2]; 78% in assay [3]; 130% in assay [4]; 69% in [5]; 77% in assay [6]. In addition, the Activity in assay [7] turned out to be 89%; in [8], 72%; in assay [9] it was 50%; in assay [10], 101%; in [11], 91%; in [12] it was 98%. In addition, the Activity in [13] came to 52%; in assay [14] it was 14%; in [15] it was 82%; in assay [16] it was 20%; in assay [17] it was 65%.

In the case of `CCOC(=O)C1=C(C)N=c2s/c(=C\c3cc(O)c(O)c(O)c3)c(=O)n2C1c1ccc(Cl)cc1` (stereo unspecified), the Activity in assay [1] was found to be 76%; in [2], 122%; in assay [3], 69%; in [4], 92%; in [5], 63%; in [6] it was 28%. Moreover, the Activity in assay [7] was 108%; in [8], 59%; in assay [9], 77%; in assay [10], 92%; in assay [11], 92%; in [12], 86%. For the same molecule, the Activity was 51% in assay [13]; 118% in assay [14]; 54% in [15]; 5% in assay [16]; 48% in assay [17].

As for `Brc1c(Br)c(Br)c2[nH]nnc2c1Br`, the Activity was 106% in [1]; 95% in assay [2]; 93% in assay [3]; 109% in assay [4]; 29% in [5]; 87% in assay [6]. The Activity is 73% in assay [7]; 99% in assay [8]; 51% in assay [9]; 51% in assay [10]; 50% in [11]; 78% in assay [12]. Besides, the Activity came to 42% in assay [13]; 2% in [14]; 116% in assay [15]; 113% in assay [16]; 83% in assay [17].
